ChEMBL document CHEMBL3997828, “Investigation of orexin-2 selective receptor antagonists: Structural modifications resulting in dual orexin receptor antagonists” (Bioorg Med Chem Lett, 2017)
In brackets after ≈: the same amount, converted by molar mass.

How the values were obtained:
Homo sapiens [1] = species on record: Homo sapiens; assay: Selectivity ratio of IC50 for human OX1R expressed in CHOK1 cells to IC50 for human OX2R expressed in CHOK1 cells by FLIPR assay; format: cell-based
Homo sapiens [2] = species on record: Homo sapiens; assay: Selectivity ratio of Ki for human OX1R expressed in CHOK1 cell membranes to Ki for human OX2R expressed in CHOK1 cell membranes; format: cell-based
Method in brief: (§1)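 Radioligand competition binding used membranes from CHO-K1 cells overexpressing human OX1R or OX2R. […] The selectivity ratio is OX1R Ki divided by OX2R Ki.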

[3] = biological target: T1, Orexin/Hypocretin receptor type 1 (Homo sapiens, UniProt O43613); assay: Antagonist activity at human OX1R expressed in CHOK1 cells assessed as reduction in orexin A-induced calcium flux preincubated followed by orexin A addition by FLIPR assays; format: functional, cell-based
T1 sequence (O43613 whole entry): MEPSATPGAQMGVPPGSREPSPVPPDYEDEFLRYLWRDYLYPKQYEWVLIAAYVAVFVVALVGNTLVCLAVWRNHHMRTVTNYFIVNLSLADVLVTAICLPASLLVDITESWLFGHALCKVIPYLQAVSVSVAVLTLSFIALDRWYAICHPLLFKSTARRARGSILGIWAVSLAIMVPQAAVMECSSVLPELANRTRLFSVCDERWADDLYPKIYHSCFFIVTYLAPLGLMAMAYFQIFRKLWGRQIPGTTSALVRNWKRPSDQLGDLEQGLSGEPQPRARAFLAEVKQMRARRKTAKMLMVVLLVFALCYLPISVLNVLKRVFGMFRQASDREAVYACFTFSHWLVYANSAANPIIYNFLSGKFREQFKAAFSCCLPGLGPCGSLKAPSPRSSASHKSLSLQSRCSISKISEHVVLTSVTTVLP

Orexin receptor type 2 [4] = biological target: T2, Orexin receptor type 2 (Homo sapiens, UniProt O43614); assay: Antagonist activity at human OX2R expressed in CHOK1 cells assessed as reduction in orexin A-induced calcium flux preincubated followed by orexin A addition by FLIPR assays; format: functional, cell-based
T2 sequence (O43614 whole entry): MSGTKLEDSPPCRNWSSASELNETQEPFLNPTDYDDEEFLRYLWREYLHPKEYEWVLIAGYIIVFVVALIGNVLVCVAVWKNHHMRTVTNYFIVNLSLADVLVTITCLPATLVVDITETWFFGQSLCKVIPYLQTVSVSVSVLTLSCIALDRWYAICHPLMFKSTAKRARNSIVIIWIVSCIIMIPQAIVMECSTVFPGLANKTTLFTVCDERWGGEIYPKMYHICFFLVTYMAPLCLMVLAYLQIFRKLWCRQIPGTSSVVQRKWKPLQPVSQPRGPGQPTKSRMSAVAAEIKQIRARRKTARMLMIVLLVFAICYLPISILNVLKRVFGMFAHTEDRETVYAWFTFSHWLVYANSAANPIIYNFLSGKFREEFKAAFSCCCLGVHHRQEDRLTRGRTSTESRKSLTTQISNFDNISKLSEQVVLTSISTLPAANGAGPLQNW

[5] = biological target: T1, Orexin/Hypocretin receptor type 1; assay: Displacement of [3H](S)-N-(biphenyl-2-yl)-1-(2-(1-methyl-1H-benzo[d]imidazol-2-ylthio)acetyl)pyrrolidine-2-carboxamide from human OX1R expressed in CHOK1 cell membranes
Method in brief: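 Radioligand competition binding used membranes from CHO-K1 cells overexpressing human OX1R or OX2R. The selectivity ratio is OX1R Ki divided by OX2R Ki.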

Orexin receptor type 2 [6] = biological target: T2, Orexin receptor type 2; assay: Displacement of [3H](S)-N-(2-(1H-pyrrol-1-yl)phenyl)-1-(2-(1-methyl-1H-benzo[d]imidazol-2-ylthio)acetyl)pyrrolidine-2-carboxamide from human OX2R expressed in CHOK1 cell membranes; method in brief: as §1
[7] = biological target: T3, Nuclear receptor subfamily 1 group I member 2 (Homo sapiens, UniProt O75469); assay: Inhibition of PXR (unknown origin); format: ADME
T3 sequence (O75469 whole entry): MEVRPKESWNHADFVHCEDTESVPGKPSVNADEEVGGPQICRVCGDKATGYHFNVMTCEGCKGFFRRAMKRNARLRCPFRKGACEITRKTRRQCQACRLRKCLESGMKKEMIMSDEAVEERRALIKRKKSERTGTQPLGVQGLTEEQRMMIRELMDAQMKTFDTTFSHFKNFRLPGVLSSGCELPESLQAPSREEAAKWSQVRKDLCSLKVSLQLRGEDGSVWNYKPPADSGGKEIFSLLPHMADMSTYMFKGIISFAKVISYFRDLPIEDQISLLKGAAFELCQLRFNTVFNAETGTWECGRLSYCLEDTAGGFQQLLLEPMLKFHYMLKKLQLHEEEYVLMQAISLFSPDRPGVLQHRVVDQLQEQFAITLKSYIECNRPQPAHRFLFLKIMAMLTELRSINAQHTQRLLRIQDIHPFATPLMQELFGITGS

[8] = Time-dependent inhibition of CYP450 (unknown origin); format: ADME; conditions: human
[9] = Solubility of the compound in pH 6.5 FASSIF at 0.1 mg/ml after 15 mins by reverse-phase chromatography; format: physicochemical; conditions: fasted state simulated intestinal fluid (FaSSIF)
Method in brief: (§2)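 Compound at […] was stirred at 80 rpm in SGF (0.01 N HCl, 0.9 wt.% NaCl, pH 1.8) or FASSIF (3 mM sodium taurocholate, 0.75 mM lecithin, 100 mM NaCl, NaOH/NaH₂PO₄, pH 6.5). It was then centrifuged at 14k rpm for 15 min.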

[10] = Solubility of the compound in pH 1.8 SGF at 0.1 mg/ml after 15 mins by reverse-phase chromatography; format: physicochemical; conditions: simulated gastric fluid (SGF); method in brief: as §2

## Cc1c(C#N)ccnc1O[C@@H]1CC[C@@H](C)N(C(=O)c2ccccc2-n2nccn2)C1
Homo sapiens [1]
  Ratio IC50: 125
Homo sapiens [2]
  Ratio Ki: 285
[3]
  IC50: 996 nM

## C[C@@H]1CC[C@@H](Sc2cc(C#N)ccn2)CN1C(=O)c1ccccc1-n1nccn1
Homo sapiens [1]
  Ratio IC50: 109
Orexin receptor type 2 [4]
  IC50: 13 nM
[5]
  Ki: 324 nM
Homo sapiens [2]
  Ratio Ki: 191
Orexin receptor type 2 [6]
  Ki: 1.7 nM

## Cc1c(C#N)ccnc1O[C@@H]1CC[C@@H](C)N(C(=O)c2ccc(Br)nc2-n2nccn2)C1
Homo sapiens [1]
  Ratio IC50: > 345
Homo sapiens [2]
  Ratio Ki: 326
[3]
  IC50: > 10000 nM

## Cc1c(C#N)ccnc1O[C@@H]1CC[C@@H](C)N(C(=O)c2cccnc2-c2ccccc2)C1
Homo sapiens [1]
  Ratio IC50: 180
Homo sapiens [2]
  Ratio Ki: 434
[3]
  IC50: 4670 nM

## COc1ccc(C(=O)N2C[C@H](Oc3nccc(C#N)c3C)CC[C@H]2C)c(-n2nccn2)n1
Homo sapiens [1]
  Ratio IC50: 282
[7]
  inhibition (INH): Active
Homo sapiens [2]
  Ratio Ki: 1190
[3]
  IC50: 5930 nM

## CC(=O)Nc1ccc(-c2ccccc2)c(C(=O)N2C[C@H](Oc3nccc(C#N)c3C)CC[C@H]2C)n1
Homo sapiens [1]
  Ratio IC50: 2
Orexin receptor type 2 [4]
  IC50: 38 nM
[5]
  Ki: 12 nM
Homo sapiens [2]
  Ratio Ki: 20
[3]
  IC50: 74 nM
Orexin receptor type 2 [6]
  Ki: 0.6 nM

## COc1ccc(C(=O)N2C[C@H](Oc3nccc(C#N)c3C)CC[C@H]2C)c(-n2nccn2)c1
[7]
  inhibition (INH): Active

## Cc1c(C#N)ccnc1O[C@@H]1CC[C@@H](C)N(C(=O)c2ccccc2N2CCCC2)C1
Homo sapiens [1]
  Ratio IC50: 107
[8]
  TDI: Active
Homo sapiens [2]
  Ratio Ki: 232
[3]
  IC50: 3100 nM

## Cc1c(C#N)ccnc1O[C@@H]1CC[C@@H](C)N(C(=O)c2ccccc2C(F)(F)F)C1
Homo sapiens [1]
  Ratio IC50: 236
Homo sapiens [2]
  Ratio Ki: 373
[3]
  IC50: 4960 nM

## COC(=O)c1cccnc1O[C@@H]1CC[C@@H](C)N(C(=O)c2ccccc2-n2nccn2)C1
Homo sapiens [1]
  Ratio IC50: 9
Orexin receptor type 2 [4]
  IC50: 35 nM
[5]
  Ki: 66 nM
Homo sapiens [2]
  Ratio Ki: 26
[3]
  IC50: 309 nM
Orexin receptor type 2 [6]
  Ki: 2.5 nM

## C[C@@H]1CC[C@@H](Nc2cc(C#N)ccn2)CN1C(=O)c1ccccc1-n1nccn1
Homo sapiens [1]
  Ratio IC50: 60
[5]
  Ki: 287 nM
Homo sapiens [2]
  Ratio Ki: 319
[3]
  IC50: 1740 nM
Orexin receptor type 2 [6]
  Ki: 0.9 nM

## COC(=O)c1ccnc(O[C@@H]2CC[C@@H](C)N(C(=O)c3ccccc3-n3nccn3)C2)c1
Homo sapiens [1]
  Ratio IC50: 82
Homo sapiens [2]
  Ratio Ki: 80

## COc1ccc(C(=O)N2C[C@H](Oc3nccc(C#N)c3C)CC[C@H]2C)c(C2CC2)n1
[8]
  TDI: Active

## COC(=O)c1cccnc1N[C@@H]1CC[C@@H](C)N(C(=O)c2ccccc2-n2nccn2)C1
Homo sapiens [1]
  Ratio IC50: 2
[5]
  Ki: 12 nM
Homo sapiens [2]
  Ratio Ki: 30
[3]
  IC50: 69 nM
Orexin receptor type 2 [6]
  Ki: 0.4 nM

## C[C@@H]1CC[C@@H](Oc2nccc3c2C(=O)OC3(C)C)CN1C(=O)c1ccccc1-n1nccn1
Homo sapiens [1]
  Ratio IC50: 414
[5]
  Ki: 834 nM
Homo sapiens [2]
  Ratio Ki: 379
Orexin receptor type 2 [6]
  Ki: 2.2 nM

## COC(=O)c1c(C#N)ccnc1O[C@@H]1CC[C@@H](C)N(C(=O)c2ccccc2-n2nccn2)C1
Homo sapiens [1]
  Ratio IC50: 39
Homo sapiens [2]
  Ratio Ki: 112
Orexin receptor type 2 [6]
  Ki: 0.5 nM

## COc1ccc(C(=O)N2C[C@H](Oc3nccc(C#N)c3C)CC[C@H]2C)c(SC)n1
Homo sapiens [1]
  Ratio IC50: > 455
[8]
  TDI: Active
Homo sapiens [2]
  Ratio Ki: 1260
[3]
  IC50: > 10000 nM

## CCOc1ccccc1C(=O)N1C[C@H](Oc2nccc(C#N)c2C)CC[C@H]1C
Homo sapiens [1]
  Ratio IC50: 350
[7]
  inhibition (INH): Active
Homo sapiens [2]
  Ratio Ki: 849
[3]
  IC50: 2100 nM

## Cc1c(C#N)ccnc1O[C@@H]1CC[C@@H](C)N(C(=O)c2ccccc2C2CC2)C1
Homo sapiens [1]
  Ratio IC50: 193
Homo sapiens [2]
  Ratio Ki: 741
[3]
  IC50: 1740 nM

## CC(=O)Nc1cc(C(=O)N2C[C@H](Oc3nccc(C#N)c3C)CC[C@H]2C)c(-c2ccccc2)cn1
Homo sapiens [1]
  Ratio IC50: 2
Orexin receptor type 2 [4]
  IC50: 38 nM
[5]
  Ki: 10 nM
Homo sapiens [2]
  Ratio Ki: 14
[3]
  IC50: 71 nM
Orexin receptor type 2 [6]
  Ki: 0.7 nM

## COC(=O)c1cccnc1S[C@@H]1CC[C@@H](C)N(C(=O)c2ccccc2-n2nccn2)C1
Homo sapiens [1]
  Ratio IC50: 2
[5]
  Ki: 6.3 nM
Homo sapiens [2]
  Ratio Ki: 8
Orexin receptor type 2 [6]
  Ki: 0.8 nM

## Cc1c(C#N)ccnc1O[C@@H]1CC[C@@H](C)N(C(=O)c2ccccc2-n2ncnn2)C1
Homo sapiens [1]
  Ratio IC50: 596
Homo sapiens [2]
  Ratio Ki: 358
[3]
  IC50: 4590 nM

## C[C@@H]1CC[C@@H](Oc2cc(C#N)ccn2)CN1C(=O)c1ccccc1-c1ncccn1
Homo sapiens [1]
  Ratio IC50: 175
[5]
  Ki: 569 nM
Homo sapiens [2]
  Ratio Ki: 438
[9]
  solubility at 0.25 h: 660 µg/mL (≈ 1650 µM)
[10]
  solubility at 0.25 h: 680 µg/mL (≈ 1700 µM)
